Assay [1] addresses Estrogen receptor beta (Homo sapiens) (UniProt Q92731). Put plainly: Relative binding affinity to ERbeta by radiometric binding assay relative to estradiol. The procedure, abridged:
(§1)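 RBA values for the PAMAM-dendrimer conjugate are calculated from the concentration of attached ligand rather than that of the conjugate.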

The target of assay [2] is T1, Estrogen receptor (Homo sapiens) (UniProt P03372).
T1 sequence (whole entry): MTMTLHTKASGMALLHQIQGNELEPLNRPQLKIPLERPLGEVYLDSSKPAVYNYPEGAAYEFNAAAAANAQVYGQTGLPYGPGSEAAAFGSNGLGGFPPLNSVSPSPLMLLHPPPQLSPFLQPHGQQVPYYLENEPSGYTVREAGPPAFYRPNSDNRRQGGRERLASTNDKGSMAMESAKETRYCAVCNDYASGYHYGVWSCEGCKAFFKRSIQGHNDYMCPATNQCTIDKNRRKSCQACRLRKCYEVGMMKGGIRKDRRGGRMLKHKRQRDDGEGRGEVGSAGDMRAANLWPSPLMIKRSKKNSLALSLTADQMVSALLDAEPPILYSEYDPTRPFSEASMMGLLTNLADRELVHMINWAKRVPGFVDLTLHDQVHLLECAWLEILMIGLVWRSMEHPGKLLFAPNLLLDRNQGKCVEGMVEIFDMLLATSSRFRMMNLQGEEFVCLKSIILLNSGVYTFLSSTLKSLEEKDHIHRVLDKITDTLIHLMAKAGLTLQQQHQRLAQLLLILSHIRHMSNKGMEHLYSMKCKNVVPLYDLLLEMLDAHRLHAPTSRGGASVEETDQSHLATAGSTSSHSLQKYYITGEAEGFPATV
Briefly: Relative binding affinity to ERalpha by radiometric binding assay relative to estradiol. The procedure, abridged:
as §1

We go through nine compounds from ChEMBL document CHEMBL1154527, “Tethered indoles as functionalizable ligands for the estrogen receptor” (Bioorg Med Chem Lett, 2009).

The structures appear in SMILES notation.

Estrogen receptor beta (Homo sapiens), sequence (Q92731 whole entry): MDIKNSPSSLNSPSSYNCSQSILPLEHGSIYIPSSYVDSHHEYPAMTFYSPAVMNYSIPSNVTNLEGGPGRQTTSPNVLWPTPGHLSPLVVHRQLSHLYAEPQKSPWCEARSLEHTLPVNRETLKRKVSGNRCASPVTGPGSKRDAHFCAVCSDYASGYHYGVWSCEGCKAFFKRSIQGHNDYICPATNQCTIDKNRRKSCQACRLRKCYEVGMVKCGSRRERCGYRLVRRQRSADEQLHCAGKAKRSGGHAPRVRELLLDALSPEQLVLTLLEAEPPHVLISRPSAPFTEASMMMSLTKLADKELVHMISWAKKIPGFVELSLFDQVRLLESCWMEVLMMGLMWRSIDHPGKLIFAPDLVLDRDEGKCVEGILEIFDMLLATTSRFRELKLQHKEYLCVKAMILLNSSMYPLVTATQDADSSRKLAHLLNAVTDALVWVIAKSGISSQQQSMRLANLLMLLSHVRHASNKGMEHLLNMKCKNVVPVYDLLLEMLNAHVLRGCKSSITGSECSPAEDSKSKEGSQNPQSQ

For the compound `CCCCOc1ccc(Cn2c(-c3ccc(O)cc3)c(C)c3cc(O)ccc32)cc1`, in assay [1], the relative binding affinity (RBA) is 1.2.

Turning to `COCCCCCCn1c(-c2ccc(O)cc2)c(C)c2cc(O)ccc21`, the relative binding affinity (RBA) amounted to 11 in assay [2] and 2 in assay [1].

As for `CC(=O)NCCNCc1ccc(OCCCn2c(-c3ccc(O)cc3)c(C)c3cc(O)ccc32)cc1`, the relative binding affinity (RBA) in assay [2] amounted to 2.17; in assay [1], 0.24.

With `Cc1c(-c2ccc(O)cc2)n(Cc2ccc(O)cc2)c2ccc(O)cc12`, the values for the relative binding affinity (RBA) in assay [2] and in assay [1] were 10 and 1, respectively.

In the case of `COc1ccc(Cn2c(-c3ccc(O)cc3)c(C)c3cc(O)ccc32)cc1`, the relative binding affinity (RBA) worked out at 11 in assay [2] and 6.5 in assay [1].

In assay [1], `CCCCOCCCCCCn1c(-c2ccc(O)cc2)c(C)c2cc(O)ccc21` had a relative binding affinity (RBA) of 3.

Consider `Cc1c(-c2ccc(O)cc2)n(CCCCCCO)c2ccc(O)cc12`, for which the results for the relative binding affinity (RBA) in assay [2] and in assay [1] were 13 and 1.4, respectively.

Take `Cc1ccc(C(=O)NCCCCn2c(-c3ccc(O)cc3)c(C)c3cc(O)ccc32)cc1`: in assay [1], the relative binding affinity (RBA) was determined as 0.048.

Turning to `CCSC(SCC)c1ccc(OCCCn2c(-c3ccc(O)cc3)c(C)c3cc(O)ccc32)cc1`, the relative binding affinity (RBA) in assay [1] is 0.084.
